≈ marks a conversion by molar mass, not a printed value. Where a SMILES comes first, the peptide text is derived from it. Bridges are numbered along the chain shown (N, C = ends). [ ]: non-standard residue; d: D form. The star is where a group is joined. Benzoyl(3-Ph) = O=C(c1cccc(-c2ccccc2)c1)*; X11 = COc1cc(C(=O)*)cc(-c2ccccc2)c1; X12 = O=C(c1ccc(Cl)c(-c2ccccc2)c1)*; X16 = COc1cc(C(=O)*)cc(-c2ccccc2)n1; X17 = O=S(=O)(c1cccc(-c2ccccc2)c1)*; X19 = O=C(c1ccnc(-c2cccc(Cl)c2)c1)*; X15 = N#Cc1ccc(C(=O)*)cc1-c1ccccc1; X9 = COc1ccc(-c2cc(C(=O)*)ccn2)cc1; X10 = O=C(c1ccnc(-c2ccccc2Cl)c1)*; X13 = COc1ccc(-c2ccccc2)cc1C(=O)*; X8 = N#Cc1cc(C(=O)*)ccc1-c1ccccc1; X14 = O=C(c1ccc(Oc2ccccc2)nc1)*; Dab = NCC[C@H](N)C(=O)O; Dap = NC[C@H](N)C(=O)O
What was measured:
[1] = tested on: Escherichia coli; assay: Antibacterial activity against polymyxin-sensitive Escherichia coli isolate 1 assessed as growth inhibition by broth microdilution method; assay type: functional
[2] = tested on: Acinetobacter baumannii; assay: Bactericidal activity against polymyxin-resistant Acinetobacter baumannii clinical isolate 1649; assay type: functional
[3] = tested on: Pseudomonas aeruginosa; assay: Antibacterial activity against polymyxin-resistant Pseudomonas aeruginosa clinical isolate 1646 assessed as growth inhibition by broth microdilution method; assay type: functional
How it was run: (§1)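 Test strain PA-1646 is a P. aeruginosa isolate with a mutated PmrAB two-component system. The system is constitutively active, so the modified lipid A moiety is constantly expressed on the cell surface, giving a polymyxin-resistant phenotype.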

[4] = tested on: Pseudomonas aeruginosa; assay: Bactericidal activity against polymyxin-resistant Pseudomonas aeruginosa clinical isolate 1646; assay type: functional; how it was run: as §1
[5] = tested on: Acinetobacter baumannii; assay: Antibacterial activity against polymyxin-sensitive Acinetobacter baumannii clinical isolate 3167 assessed as growth inhibition by broth microdilution method; assay type: functional
[6] = tested on: Pseudomonas aeruginosa; assay: Antibacterial activity against polymyxin-sensitive Pseudomonas aeruginosa 1401 assessed as growth inhibition by broth microdilution method; assay type: functional
How it was run: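 CLSI broth microdilution MIC against P. aeruginosa 1401 (PA01) and 1402 (UC12120), the two strains used in the mouse thigh model.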

[7] = tested on: Acinetobacter baumannii; assay: Antibacterial activity against polymyxin-resistant Acinetobacter baumannii clinical isolate 1649 assessed as growth inhibition by broth microdilution method; assay type: functional
[8] = Cytotoxicity against human RPTEC after 24 hrs by LDH assay; assay type: cell-based; settings: RPTEC cells, read-out: TC50
How it was run: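 Primary human renal proximal tubule epithelial cells in REGM (EGF, hydrocortisone, epinephrine, insulin, T3, transferrin, gentamycin/amphotericin-B, FBS). After 72 h of growth at 37 °C, 5% CO2, cells were exposed for 24 h to aqueous compound at 100, 67, 44, 30, 20 and 13 μM. LDH release into the supernatant was measured by kit and TC50 (μM) derived, with PMB and PMBN as controls.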

[9] = tested on: Klebsiella pneumoniae; assay: Antibacterial activity against polymyxin-sensitive ESBL-positive Klebsiella pneumoniae clinical isolate 3700 assessed as growth inhibition by broth microdilution method; assay type: functional

SMILES	MIC [1]	MBC [2]	MIC [3]	MBC [4]	MIC [5]	MIC [6]	MIC [7]	CC50 at 24 h [8]	MIC [9]
CC(C)C[C@@H]1NC(=O)[C@@H](Cc2ccccc2)NC(=O)[C@H](CCN)NC(=O)[C@@H](NC(=O)[C@H](CN)NC(=O)[C@@H](NC(=O)[C@H](CCN)NC(=O)c2ccc(-c3ccccc3)c(C#N)c2)[C@@H](C)O)CCNC(=O)[C@H]([C@@H](C)O)NC(=O)[C@H](CCN)NC(=O)[C@H](CCN)NC1=O (X8-[Dab]T[Dap][Dab][Dab][dF]L[Dab][Dab]T; lactam 4-C)	0.5 µg/mL	1 µg/mL (≈ 0.797 µM)	2 µg/mL	4 µg/mL (≈ 3.19 µM)	0.25 µg/mL	1 µg/mL	1 µg/mL	32 µM	0.5 µg/mL
COc1ccc(-c2cc(C(=O)N[C@@H](CCN)C(=O)N[C@H](C(=O)N[C@@H](CN)C(=O)N[C@H]3CCNC(=O)[C@H]([C@@H](C)O)NC(=O)[C@H](CCN)NC(=O)[C@H](CCN)NC(=O)[C@H](CC(C)C)NC(=O)[C@@H](Cc4ccccc4)NC(=O)[C@H](CCN)NC3=O)[C@@H](C)O)ccn2)cc1 (X9-[Dab]T[Dap][Dab][Dab][dF]L[Dab][Dab]T; lactam 4-C)	0.25 µg/mL	2 µg/mL (≈ 1.59 µM)	2 µg/mL	8 µg/mL (≈ 6.35 µM)	0.25 µg/mL	0.5 µg/mL	2 µg/mL	78 µM	0.25 µg/mL
CC(C)C[C@@H]1NC(=O)[C@@H](Cc2ccccc2)NC(=O)[C@H](CCN)NC(=O)[C@@H](NC(=O)[C@H](CN)NC(=O)[C@@H](NC(=O)[C@H](CCN)NC(=O)c2ccnc(-c3ccccc3Cl)c2)[C@@H](C)O)CCNC(=O)[C@H]([C@@H](C)O)NC(=O)[C@H](CCN)NC(=O)[C@H](CCN)NC1=O (X10-[Dab]T[Dap][Dab][Dab][dF]L[Dab][Dab]T; lactam 4-C)	0.125 µg/mL	1 µg/mL (≈ 0.791 µM)	4 µg/mL	16 µg/mL (≈ 12.6 µM)	0.25 µg/mL	0.5 µg/mL	1 µg/mL	86 µM	0.25 µg/mL
COc1cc(C(=O)N[C@@H](CCN)C(=O)N[C@H](C(=O)N[C@@H](CN)C(=O)N[C@H]2CCNC(=O)[C@H]([C@@H](C)O)NC(=O)[C@H](CCN)NC(=O)[C@H](CCN)NC(=O)[C@H](CC(C)C)NC(=O)[C@@H](Cc3ccccc3)NC(=O)[C@H](CCN)NC2=O)[C@@H](C)O)cc(-c2ccccc2)c1 (X11-[Dab]T[Dap][Dab][Dab][dF]L[Dab][Dab]T; lactam 4-C)	0.25 µg/mL	8 µg/mL (≈ 6.35 µM)	2 µg/mL	4 µg/mL (≈ 3.18 µM)	0.25 µg/mL	0.5 µg/mL	4 µg/mL	26 µM	0.25 µg/mL
CC(C)C[C@@H]1NC(=O)[C@@H](Cc2ccccc2)NC(=O)[C@H](CCN)NC(=O)[C@@H](NC(=O)[C@H](CN)NC(=O)[C@@H](NC(=O)[C@H](CCN)NC(=O)c2ccc(Cl)c(-c3ccccc3)c2)[C@@H](C)O)CCNC(=O)[C@H]([C@@H](C)O)NC(=O)[C@H](CCN)NC(=O)[C@H](CCN)NC1=O (X12-[Dab]T[Dap][Dab][Dab][dF]L[Dab][Dab]T; lactam 4-C)	0.25 µg/mL	1 µg/mL (≈ 0.791 µM)	0.5 µg/mL	1 µg/mL (≈ 0.791 µM)	0.5 µg/mL	1 µg/mL	1 µg/mL	14 µM	0.25 µg/mL
COc1ccc(-c2ccccc2)cc1C(=O)N[C@@H](CCN)C(=O)N[C@H](C(=O)N[C@@H](CN)C(=O)N[C@H]1CCNC(=O)[C@H]([C@@H](C)O)NC(=O)[C@H](CCN)NC(=O)[C@H](CCN)NC(=O)[C@H](CC(C)C)NC(=O)[C@@H](Cc2ccccc2)NC(=O)[C@H](CCN)NC1=O)[C@@H](C)O (X13-[Dab]T[Dap][Dab][Dab][dF]L[Dab][Dab]T; lactam 4-C)	0.5 µg/mL	4 µg/mL (≈ 3.18 µM)	2 µg/mL	2 µg/mL (≈ 1.59 µM)	0.25 µg/mL	0.5 µg/mL	4 µg/mL	19 µM	0.25 µg/mL
CC(C)C[C@@H]1NC(=O)[C@@H](Cc2ccccc2)NC(=O)[C@H](CCN)NC(=O)[C@@H](NC(=O)[C@H](CN)NC(=O)[C@@H](NC(=O)[C@H](CCN)NC(=O)c2ccc(Oc3ccccc3)nc2)[C@@H](C)O)CCNC(=O)[C@H]([C@@H](C)O)NC(=O)[C@H](CCN)NC(=O)[C@H](CCN)NC1=O (X14-[Dab]T[Dap][Dab][Dab][dF]L[Dab][Dab]T; lactam 4-C)	0.25 µg/mL	4 µg/mL (≈ 3.21 µM)	4 µg/mL	16 µg/mL (≈ 12.8 µM)	0.25 µg/mL	1 µg/mL	2 µg/mL	61 µM	0.25 µg/mL
CC(C)C[C@@H]1NC(=O)[C@@H](Cc2ccccc2)NC(=O)[C@H](CCN)NC(=O)[C@@H](NC(=O)[C@H](CN)NC(=O)[C@@H](NC(=O)[C@H](CCN)NC(=O)c2ccc(C#N)c(-c3ccccc3)c2)[C@@H](C)O)CCNC(=O)[C@H]([C@@H](C)O)NC(=O)[C@H](CCN)NC(=O)[C@H](CCN)NC1=O (X15-[Dab]T[Dap][Dab][Dab][dF]L[Dab][Dab]T; lactam 4-C)	0.125 µg/mL	0.5 µg/mL (≈ 0.399 µM)	2 µg/mL	4 µg/mL (≈ 3.19 µM)	0.25 µg/mL	0.25 µg/mL	0.5 µg/mL	39 µM	0.25 µg/mL
COc1cc(C(=O)N[C@@H](CCN)C(=O)N[C@H](C(=O)N[C@@H](CN)C(=O)N[C@H]2CCNC(=O)[C@H]([C@@H](C)O)NC(=O)[C@H](CCN)NC(=O)[C@H](CCN)NC(=O)[C@H](CC(C)C)NC(=O)[C@@H](Cc3ccccc3)NC(=O)[C@H](CCN)NC2=O)[C@@H](C)O)cc(-c2ccccc2)n1 (X16-[Dab]T[Dap][Dab][Dab][dF]L[Dab][Dab]T; lactam 4-C)	0.25 µg/mL	4 µg/mL (≈ 3.17 µM)	1 µg/mL	1 µg/mL (≈ 0.793 µM)	0.5 µg/mL	0.5 µg/mL	4 µg/mL	24 µM	0.25 µg/mL
CC(C)C[C@@H]1NC(=O)[C@@H](Cc2ccccc2)NC(=O)[C@H](CCN)NC(=O)[C@@H](NC(=O)[C@H](CN)NC(=O)[C@@H](NC(=O)[C@H](CCN)NS(=O)(=O)c2cccc(-c3ccccc3)c2)[C@@H](C)O)CCNC(=O)[C@H]([C@@H](C)O)NC(=O)[C@H](CCN)NC(=O)[C@H](CCN)NC1=O (X17-[Dab]T[Dap][Dab][Dab][dF]L[Dab][Dab]T; lactam 4-C)	0.25 µg/mL	> 64 µg/mL	2 µg/mL	4 µg/mL (≈ 3.16 µM)	1 µg/mL	0.25 µg/mL	64 µg/mL	42 µM	0.5 µg/mL
CC(C)C[C@@H]1NC(=O)[C@@H](Cc2ccccc2)NC(=O)[C@H](CCN)NC(=O)[C@@H](NC(=O)[C@H](CN)NC(=O)[C@@H](NC(=O)[C@H](CCN)NC(=O)c2ccnc(-c3cccc(Cl)c3)c2)[C@@H](C)O)CCNC(=O)[C@H]([C@@H](C)O)NC(=O)[C@H](CCN)NC(=O)[C@H](CCN)NC1=O (X19-[Dab]T[Dap][Dab][Dab][dF]L[Dab][Dab]T; lactam 4-C)	0.125 µg/mL	0.5 µg/mL (≈ 0.395 µM)	1 µg/mL	1 µg/mL (≈ 0.791 µM)	0.25 µg/mL	0.5 µg/mL	0.5 µg/mL	34 µM	0.5 µg/mL
CC(C)C[C@@H]1NC(=O)[C@@H](Cc2ccccc2)NC(=O)[C@H](CCN)NC(=O)[C@@H](NC(=O)[C@H](CN)NC(=O)[C@@H](NC(=O)[C@H](CCN)NC(=O)c2cccc(-c3ccccc3)c2)[C@@H](C)O)CCNC(=O)[C@H]([C@@H](C)O)NC(=O)[C@H](CCN)NC(=O)[C@H](CCN)NC1=O ({Benzoyl(3-Ph)}-[Dab]T[Dap][Dab][Dab][dF]L[Dab][Dab]T; lactam 4-C)	0.25 µg/mL	2 µg/mL (≈ 1.63 µM)	1 µg/mL	2 µg/mL (≈ 1.63 µM)	0.25 µg/mL	0.5 µg/mL	2 µg/mL	21 µM	0.5 µg/mL
